Test results published in ChEMBL document CHEMBL1153726, “Synthesis and anticancer activity of sclerophytin-inspired hydroisobenzofurans” (Bioorg Med Chem Lett, 2009).

Experiments:
[1] = Antitumor activity against human KB3 cells after 96 hrs by MTT assay; assay type: functional, cell-based; settings: KB3, 96 h
In short: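 Human KB-3 carcinoma cells exposed to increasing compound concentrations; viability read by MTT colorimetric assay after 96 h. Values are means of triplicate assays, expressed relative to untreated controls.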

HCT-116 = assay: Growth inhibition of human HCT116 cells at 10 uM after 96 hrs by MTT assay; assay type: functional; parameters: scale not given: the % may be the effect or the level left
MDA-MB-435 = assay: Growth inhibition of human MDA-MB-435 cells at 10 uM after 96 hrs by MTT assay; assay type: functional; parameters: scale not given: the % may be the effect or the level left
T47D = assay: Growth inhibition of human T47D cells at 10 uM after 96 hrs by MTT assay; assay type: functional; parameters: scale not given: the % may be the effect or the level left
EKVX = assay: Growth inhibition of human EKVX cells at 10 uM after 96 hrs by MTT assay; assay type: functional; parameters: scale not given: the % may be the effect or the level left
DU-145 = assay: Growth inhibition of human DU145 cells at 10 uM after 96 hrs by MTT assay; assay type: functional; parameters: scale not given: the % may be the effect or the level left
A549 = assay: Growth inhibition of human A549 cells at 10 uM after 96 hrs by MTT assay; assay type: functional; parameters: scale not given: the % may be the effect or the level left
NCI-H460 = assay: Growth inhibition of human NCI-H460 cells at 10 uM after 96 hrs by MTT assay; assay type: functional; parameters: scale not given: the % may be the effect or the level left
OVCAR-4 = assay: Growth inhibition of human OVCAR4 cells at 10 uM after 96 hrs by MTT assay; assay type: functional; parameters: scale not given: the % may be the effect or the level left
COLO 205 = assay: Growth inhibition of human COLO205 cells at 10 uM after 96 hrs by MTT assay; assay type: functional; parameters: scale not given: the % may be the effect or the level left
SK-MEL-28 = assay: Growth inhibition of human SK-MEL-28 cells at 10 uM after 96 hrs by MTT assay; assay type: functional; parameters: scale not given: the % may be the effect or the level left
PC-3 = assay: Growth inhibition of human PC3 cells at 10 uM after 96 hrs by MTT assay; assay type: functional; parameters: scale not given: the % may be the effect or the level left
ACHN = assay: Growth inhibition of human ACHN cells at 10 uM after 96 hrs by MTT assay; assay type: functional; parameters: scale not given: the % may be the effect or the level left
SK-MEL-2 = assay: Growth inhibition of human SK-MEL-2 cells at 10 uM after 96 hrs by MTT assay; assay type: functional; parameters: scale not given: the % may be the effect or the level left
SNB-19 = assay: Growth inhibition of human SNB19 cells at 10 uM after 96 hrs by MTT assay; assay type: functional; parameters: scale not given: the % may be the effect or the level left
CCRF-CEM = assay: Growth inhibition of human CCRF-CEM cells at 10 uM after 96 hrs by MTT assay; assay type: functional; parameters: scale not given: the % may be the effect or the level left
IGROV-1 = assay: Growth inhibition of human IGROV1 cells at 10 uM after 96 hrs by MTT assay; assay type: functional; parameters: scale not given: the % may be the effect or the level left
HOP-92 = assay: Growth inhibition of human HOP92 cells at 10 uM after 96 hrs by MTT assay; assay type: functional; parameters: scale not given: the % may be the effect or the level left
HOP-62 = assay: Growth inhibition of human HOP62 cells at 10 uM after 96 hrs by MTT assay; assay type: functional; parameters: scale not given: the % may be the effect or the level left
U-251 = assay: Growth inhibition of human U251 cells at 10 uM after 96 hrs by MTT assay; assay type: functional; parameters: scale not given: the % may be the effect or the level left
HCC 2998 = assay: Growth inhibition of human HCC2998 cells at 10 uM after 96 hrs by MTT assay; assay type: functional; parameters: scale not given: the % may be the effect or the level left
OVCAR-3 = assay: Growth inhibition of human OVCAR-3 cells at 10 uM after 96 hrs by MTT assay; assay type: functional; parameters: scale not given: the % may be the effect or the level left
UACC-257 = assay: Growth inhibition of human UACC257 cells at 10 uM after 96 hrs by MTT assay; assay type: functional; parameters: scale not given: the % may be the effect or the level left
MDA-MB-231 = assay: Growth inhibition of human MDA-MB-231 cells at 10 uM after 96 hrs by MTT assay; assay type: functional; parameters: scale not given: the % may be the effect or the level left
SR = assay: Growth inhibition of human SR cells at 10 uM after 96 hrs by MTT assay; assay type: functional; parameters: scale not given: the % may be the effect or the level left
LOX IMVI = assay: Growth inhibition of human LOXIMVI cells at 10 uM after 96 hrs by MTT assay; assay type: functional; parameters: scale not given: the % may be the effect or the level left
A498 = assay: Growth inhibition of human A498 cells at 10 uM after 96 hrs by MTT assay; assay type: functional; parameters: scale not given: the % may be the effect or the level left
UACC-62 = assay: Growth inhibition of human UACC62 cells at 10 uM after 96 hrs by MTT assay; assay type: functional; parameters: scale not given: the % may be the effect or the level left
NCI-H226 = assay: Growth inhibition of human NCI-H226 cells at 10 uM after 96 hrs by MTT assay; assay type: functional; parameters: scale not given: the % may be the effect or the level left
SF-268 = assay: Growth inhibition of human SF268 cells at 10 uM after 96 hrs by MTT assay; assay type: functional; parameters: scale not given: the % may be the effect or the level left
MDA-MB-468 = assay: Growth inhibition of human MDA-MB-468 cells at 10 uM after 96 hrs by MTT assay; assay type: functional; parameters: scale not given: the % may be the effect or the level left
[2] = Growth inhibition of human RPMI8266 cells at 10 uM after 96 hrs by MTT assay; assay type: functional; parameters: scale not given: the % may be the effect or the level left
NCI-H23 = assay: Growth inhibition of human NCI-H23 cells at 10 uM after 96 hrs by MTT assay; assay type: functional; parameters: scale not given: the % may be the effect or the level left
OVCAR-8 = assay: Growth inhibition of human OVCAR8 cells at 10 uM after 96 hrs by MTT assay; assay type: functional; parameters: scale not given: the % may be the effect or the level left
KM12 = assay: Growth inhibition of human KM12 cells at 10 uM after 96 hrs by MTT assay; assay type: functional; parameters: scale not given: the % may be the effect or the level left
NCI-H322M = assay: Growth inhibition of human NCI-H322M cells at 10 uM after 96 hrs by MTT assay; assay type: functional; parameters: scale not given: the % may be the effect or the level left
786-0 = assay: Growth inhibition of human 786-0 cells at 10 uM after 96 hrs by MTT assay; assay type: functional; parameters: scale not given: the % may be the effect or the level left
SW-620 = assay: Growth inhibition of human SW620 cells at 10 uM after 96 hrs by MTT assay; assay type: functional; parameters: scale not given: the % may be the effect or the level left
SK-MEL-5 = assay: Growth inhibition of human SK-MEL-5 cells at 10 uM after 96 hrs by MTT assay; assay type: functional; parameters: scale not given: the % may be the effect or the level left
TK-10 = assay: Growth inhibition of human TK10 cells at 10 uM after 96 hrs by MTT assay; assay type: functional; parameters: scale not given: the % may be the effect or the level left
SK-OV-3 = assay: Growth inhibition of human SKOV3 cells at 10 uM after 96 hrs by MTT assay; assay type: functional; parameters: scale not given: the % may be the effect or the level left
K562 = assay: Growth inhibition of human K562 cells at 10 uM after 96 hrs by MTT assay; assay type: functional; parameters: scale not given: the % may be the effect or the level left
[3] = Growth inhibition of human Hs 578T cells at 10 uM after 96 hrs by MTT assay; assay type: functional; parameters: scale not given: the % may be the effect or the level left
RXF 393 = assay: Growth inhibition of human RXF393 cells at 10 uM after 96 hrs by MTT assay; assay type: functional; parameters: scale not given: the % may be the effect or the level left
SF-539 = assay: Growth inhibition of human SF539 cells at 10 uM after 96 hrs by MTT assay; assay type: functional; parameters: scale not given: the % may be the effect or the level left
NCI/ADR-RES = assay: Growth inhibition of human NCI/ADR-RES cells at 10 uM after 96 hrs by MTT assay; assay type: functional; parameters: scale not given: the % may be the effect or the level left
HCT-15 = assay: Growth inhibition of human HCT15 cells at 10 uM after 96 hrs by MTT assay; assay type: functional; parameters: scale not given: the % may be the effect or the level left
SF-295 = assay: Growth inhibition of human SF295 cells at 10 uM after 96 hrs by MTT assay; assay type: functional; parameters: scale not given: the % may be the effect or the level left
MCF7 = assay: Growth inhibition of human MCF7 cells at 10 uM after 96 hrs by MTT assay; assay type: functional; parameters: scale not given: the % may be the effect or the level left
MOLT-4 = assay: Growth inhibition of human MOLT4 cells at 10 uM after 96 hrs by MTT assay; assay type: functional; parameters: scale not given: the % may be the effect or the level left
M14 = assay: Growth inhibition of human M14 cells at 10 uM after 96 hrs by MTT assay; assay type: functional; parameters: scale not given: the % may be the effect or the level left
OVCAR-5 = assay: Growth inhibition of human OVCAR5 cells at 10 uM after 96 hrs by MTT assay; assay type: functional; parameters: scale not given: the % may be the effect or the level left
Malme-3M = assay: Growth inhibition of human MALME-3M cells at 10 uM after 96 hrs by MTT assay; assay type: functional; parameters: scale not given: the % may be the effect or the level left
SN12C = assay: Growth inhibition of human SN12C cells at 10 uM after 96 hrs by MTT assay; assay type: functional; parameters: scale not given: the % may be the effect or the level left
BT-549 = assay: Growth inhibition of human BT549 cells at 10 uM after 96 hrs by MTT assay; assay type: functional; parameters: scale not given: the % may be the effect or the level left
SNB-75 = assay: Growth inhibition of human SNB75 cells at 10 uM after 96 hrs by MTT assay; assay type: functional; parameters: scale not given: the % may be the effect or the level left
NCI-H522 = assay: Growth inhibition of human NCI-H522 cells at 10 uM after 96 hrs by MTT assay; assay type: functional; parameters: scale not given: the % may be the effect or the level left
HT-29 = assay: Growth inhibition of human HT-29 cells at 10 uM after 96 hrs by MTT assay; assay type: functional; parameters: scale not given: the % may be the effect or the level left
HL-60(TB) = assay: Growth inhibition of human HL-60(TB) cells at 10 uM after 96 hrs by MTT assay; assay type: functional; parameters: scale not given: the % may be the effect or the level left
UO-31 = assay: Growth inhibition of human UO31 cells at 10 uM after 96 hrs by MTT assay; assay type: functional; parameters: scale not given: the % may be the effect or the level left

C=C(C)[C@H]1CC=C(C)[C@@]2(O)[C@@H]1[C@H](c1ccccc1Br)O[C@@H]2C(=O)O
IC50 [1]: > 100000 nM

C=C(C)[C@H]1CC(=O)C(C)=C2[C@@H](C(=O)OCC)O[C@@H](c3ccc(Cl)cc3Cl)[C@@H]21
Activity (HCT-116): 42.99% | Activity (MDA-MB-435): 48.5% | Activity (T47D): 40.94% | Activity (EKVX): 69.98% | Activity (DU-145): 83.07% | Activity (A549): 41.04% | Activity (NCI-H460): 58.73% | Activity (OVCAR-4): 65.97% | Activity (COLO 205): 94.54% | Activity (SK-MEL-28): 98.82% | Activity (PC-3): 44.34% | Activity (ACHN): 89.8% | IC50 [1]: 3000 nM | Activity (SK-MEL-2): 39.43% | Activity (SNB-19): 89.23% | Activity (CCRF-CEM): 19.48% | Activity (IGROV-1): 80.84% | Activity (HOP-92): 49.8% | Activity (HOP-62): 84.64% | Activity (U-251): 53.44% | Activity (HCC 2998): 107.11% | Activity (OVCAR-3): 72.74% | Activity (UACC-257): 51.65% | Activity (MDA-MB-231): 76.61% | Activity (SR): 12.69% | Activity (LOX IMVI): 66.98% | Activity (A498): 82.29% | Activity (UACC-62): 45.44% | Activity (NCI-H226): 81.04% | Activity (SF-268): 78.47% | Activity (MDA-MB-468): 13.57% | Activity [2]: -4.6% | Activity (NCI-H23): 65.8% | Activity (OVCAR-8): 81.47% | Activity (KM12): 63.13% | Activity (NCI-H322M): 92.62% | Activity (786-0): 84.02% | Activity (SW-620): 72.54% | Activity (SK-MEL-5): 52.4% | Activity (TK-10): 98.26% | Activity (SK-OV-3): 103.67% | Activity (K562): 25.32% | Activity [3]: 78.32% | Activity (RXF 393): 69.05% | Activity (SF-539): 76.69% | Activity (NCI/ADR-RES): 74.31% | Activity (HCT-15): 71.15% | Activity (SF-295): 88.75% | Activity (MCF7): 62.06% | Activity (MOLT-4): 17.98% | Activity (M14): 78.49% | Activity (OVCAR-5): 119.16% | Activity (Malme-3M): 84.13% | Activity (SN12C): 94.13% | Activity (BT-549): 41.32% | Activity (SNB-75): 50.59% | Activity (NCI-H522): 9.23% | Activity (HT-29): 66.3% | Activity (HL-60(TB)): -31.34% | Activity (UO-31): 121.05%
